These results are taken from ChEMBL document CHEMBL1240492, “3D-QSAR studies of latrunculin-based actin polymerization inhibitors using CoMFA and CoMSIA approaches” (Eur J Med Chem, 2010).

By IC50 is commonly meant the midpoint of a concentration-inhibition curve. Low values mean greater potency in that assay, high ones weaker potency in that assay.

The experiment relates to MCF7. The experiment is described as follows: Antiproliferative activity against human MCF7 cells after 72 hrs by MTT assay. It is filed as functional, cell-based. The conditions noted are these: MCF7, 72 h. The essentials:
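MCF7 breast cancer cells in exponential growth seeded at 8 × 10^3 cells/well and left 24 h to attach. Medium was then switched to serum-free RPMI containing compound at […]. Cells were cultured 72 h at 37 °C in 5% CO2, then given MTT for 4 h and solubilized. A570 was converted to cell number using a hemocytometer-based standard curve. IC50 was obtained by nonlinear regression of log concentration versus cells/well.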
`CO[C@]1([C@@H]2CSC(=O)N2C(=O)c2ccccc2)C[C@H]2C[C@@H](CC[C@H](C)/C=C\C=C\CC/C(C)=C\C(=O)O2)O1` showed an IC50 of 1.82 µM. The result for `C/C1=C/C(=O)O[C@@H]2C[C@@H](CC[C@H](C)/C=C\C=C\CC1)O[C@@](OC(=O)NCCCl)([C@@H]1CSC(=O)N1)C2` reads 17.3 µM; that for `COc1ccc(CC(=O)N2C(=O)SC[C@H]2[C@@]2(OC)C[C@H]3C[C@@H](CC[C@H](C)/C=C\C=C\CC/C(C)=C\C(=O)O3)O2)cc1`, 15.4 µM; that for `C/C1=C/C(=O)O[C@@H]2C[C@@H](CC[C@H](C)/C=C\C=C\CC1)O[C@@](OC(=O)NCCCCl)([C@@H]1CSC(=O)N1)C2`, 25.7 µM. As for `CCCCO[C@]1([C@@H]2CSC(=O)N2)C[C@H]2C[C@@H](CC[C@H](C)/C=C\CC/C(C)=C\C(=O)O2)O1` [15-O-BUTYLLATRUNCULIN B], the figure is 50.1 µM; as for `C/C1=C/C(=O)O[C@@H]2C[C@@H](CC[C@H](C)/C=C\C=C\CC1)O[C@@](OC(=O)NCCBr)([C@@H]1CSC(=O)N1)C2`, 19.4 µM; as for `C/C1=C/C(=O)O[C@@H]2C[C@@H](CC[C@H](C)/C=C\CC1)O[C@@](O)([C@@H]1CSC(=O)N1)C2` [LATRUNCULIN B], 1.91 µM.

`C/C1=C/C(=O)O[C@@H]2C[C@@H](CC[C@H](C)/C=C\C=C\CC1)O[C@@](OC(=O)c1ccccc1)([C@@H]1CSC(=O)N1)C2` showed an IC50 of 1.92 µM. Turning to `CCN1C(=O)SC[C@H]1[C@@]1(OC)C[C@H]2C[C@@H](CC[C@H](C)/C=C\C=C\CC/C(C)=C\C(=O)O2)O1`, 20.7 µM corresponded to half-maximal inhibition (IC50). The result for `C/C1=C/C(=O)O[C@@H]2C[C@@H](CC[C@H](C)/C=C\C=C\CC1)O[C@@](OCCc1ccccc1)([C@@H]1CSC(=O)N1)C2` reads 10 µM; that for `C/C1=C/C(=O)O[C@@H]2C[C@@H](CC[C@H](C)/C=C\C=C\CC1)O[C@@](O)([C@@H]1CSC(=O)N1Cc1ccccc1)C2`, 1.59 µM. As for `CCN1C(=O)SC[C@H]1[C@@]1(O)C[C@H]2C[C@@H](CC[C@H](C)/C=C\C=C\CC/C(C)=C\C(=O)O2)O1`, the figure is 1.05 µM; as for `C/C1=C/C(=O)O[C@@H]2C[C@@H](CC[C@H](C)/C=C\CC1)O[C@@](O)([C@@H]1CSC(=O)N1CO)C2` [N-HYDROXYMETHYLLATRUNCULIN B], 2.35 µM. `CO[C@]1([C@@H]2CSC(=O)N2CCCO)C[C@H]2C[C@@H](CC[C@H](C)/C=C\C=C\CC/C(C)=C\C(=O)O2)O1` gave an IC50 of 19.2 µM. As for `C/C1=C/C(=O)O[C@@H]2C[C@@H](CC[C@H](C)/C=C\C=C\CC1)O[C@@](OC(=O)NCc1ccccc1)([C@@H]1CSC(=O)N1)C2`, the figure is 3.5 µM; as for `C/C1=C/C(=O)O[C@@H]2C[C@@H](CC[C@H](C)/C=C\C=C\CC1)O[C@@](O)([C@@H]1CSC(=O)N1)C2` [LATRUNCULIN A], 2.08 µM; as for `CO[C@]1([C@@H]2CSC(=O)N2Cc2ccccc2)C[C@H]2C[C@@H](CC[C@H](C)/C=C\C=C\CC/C(C)=C\C(=O)O2)O1`, 1.28 µM. As to `CO[C@]1([C@@H]2CSC(=O)N2C2CCCC2)C[C@H]2C[C@@H](CC[C@H](C)/C=C\C=C\CC/C(C)=C\C(=O)O2)O1`, the IC50 is 5.2 µM. As for `C/C1=C/C(=O)O[C@@H]2C[C@@H](CC[C@H](C)/C=C\C=C\CC1)O[C@@](OC(=O)Nc1ccccc1)([C@@H]1CSC(=O)N1)C2`, the figure is 7.69 µM.

The compound `CCCCCCCCO[C@]1([C@@H]2CSC(=O)N2)C[C@H]2C[C@@H](CC[C@H](C)/C=C\CC/C(C)=C\C(=O)O2)O1` [15-O-OCTYLLATRUNCULIN B] had an IC50 of 50.1 µM. Compound `CO[C@]1([C@@H]2CSC(=O)N2)C[C@H]2C[C@@H](CC[C@H](C)/C=C\CC/C(C)=C\C(=O)O2)O1` [15-METHOXYLATRUNCULIN B] had an IC50 of 19.3 µM. `CO[C@]1([C@@H]2CSC(=O)N2C)C[C@H]2C[C@@H](CC[C@H](C)/C=C\C=C\CC/C(C)=C\C(=O)O2)O1` gave a half-maximal inhibitory concentration (IC50) of 13.1 µM. For the compound `CO[C@]1([C@@H]2CSC(=O)N2)C[C@H]2C[C@@H](CC[C@H](C)/C=C\C=C\CC/C(C)=C\C(=O)O2)O1`, the IC50 is 10.2 µM. Compound `CC(=O)N1C(=O)SC[C@H]1[C@@]1(O)C[C@H]2C[C@@H](CC[C@H](C)/C=C\CC/C(C)=C\C(=O)O2)O1` [N-ACETYLLATRUNCULIN B] gave an IC50 of 4.3 µM.

Compound `C/C1=C/C(=O)O[C@@H]2C[C@@H](CC[C@H](C)/C=C\C=C\CC1)O[C@@](O)([C@@H]1CSC(=O)N1CO)C2` had an IC50 of 8.34 µM.
